# Data: ChEMBL document CHEMBL1145996 (J Med Chem, 2003)
# Test system: Plasmodium falciparum
# Assay: In vitro antimalarial activity against chloroquine-sensitive Plasmodium falciparum D6 Sierra Leone
# Assay type: functional, organism-based
row,Structure (SMILES),IC50 [µM]
1,C[C@@H]1CC[C@H]2[C@@H](CCCc3ccccc3)C(=O)O[C@@H]3O[C@@]4(C)CCC1[C@]32OO4 (stereo partly specified),0.0047
2,C[C@@H]1CC[C@H]2[C@@H](CCCc3cc(C(F)(F)F)cc(C(F)(F)F)c3)C(=O)O[C@@H]3O[C@@]4(C)CC[C@@H]1[C@]32OO4,0.0188
3,C[C@@H]1CC[C@H]2[C@@H](CCCc3ccc(N(C)C)cc3)C(=O)O[C@@H]3O[C@@]4(C)CCC1[C@]32OO4 (stereo partly specified),0.0278
4,C[C@@H]1CC[C@H]2[C@H](CCCc3ccccc3)C(=O)O[C@@H]3O[C@@]4(C)CCC1[C@]32OO4 (stereo partly specified),0.0104
5,OC(c1cc(C(F)(F)F)nc2c(C(F)(F)F)cccc12)C1CCCCN1 (stereo unspecified) [MEFLOQUINE],0.17

# Test system: Plasmodium falciparum
# Assay: In vitro antimalarial activity against chloroquine-resistant Plasmodium falciparum W2 Indochina
# Assay type: functional, organism-based
# Summary of the method: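 Asynchronous P. falciparum cultures (2% hematocrit, 2% parasitemia) given compound dilutions in DMSO or RPMI-1640, incubated 48 h at 37°C under 90% N2/5% CO2/5% O2 in humidified chamber. Growth read as parasite lactate dehydrogenase activity with Malstat reagent. At least six concentrations, each in duplicate; medium and RBC controls on each plate.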
row,Structure (SMILES),IC50 [µM]
1,C[C@@H]1CC[C@H]2[C@@H](CCCc3ccccc3)C(=O)O[C@@H]3O[C@@]4(C)CCC1[C@]32OO4 (stereo partly specified),0.0013
2,C[C@@H]1CC[C@H]2[C@@H](CCCc3cc(C(F)(F)F)cc(C(F)(F)F)c3)C(=O)O[C@@H]3O[C@@]4(C)CC[C@@H]1[C@]32OO4,0.016
3,C[C@@H]1CC[C@H]2[C@@H](CCCc3ccc(N(C)C)cc3)C(=O)O[C@@H]3O[C@@]4(C)CCC1[C@]32OO4 (stereo partly specified),0.0113
4,C[C@@H]1CC[C@H]2[C@H](CCCc3ccccc3)C(=O)O[C@@H]3O[C@@]4(C)CCC1[C@]32OO4 (stereo partly specified),0.0034
5,OC(c1cc(C(F)(F)F)nc2c(C(F)(F)F)cccc12)C1CCCCN1 (stereo unspecified) [MEFLOQUINE],0.195

# Test system: Leishmania donovani
# Assay: Antileishmanial activity of compound against leishmania donovani was determined in luciferase assay
# Assay type: functional, organism-based
# Summary of the method: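 Transgenic Leishmania donovani promastigotes expressing firefly luciferase, 2×10^6 cell/mL, exposed to compound dilutions in 96-well plates at 26°C for 72 h; growth read by luciferase luminescence (Steady Glo). At least six concentrations, each in duplicate; mean values used for growth inhibition curves and IC50. Pentamidine and amphotericin B as standards.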
row,Structure (SMILES),IC50 [µM]
1,C[C@@H]1CC[C@H]2[C@@H](CCCc3cccc(Cl)c3)C(O)O[C@@H]3O[C@@]4(C)CC[C@@H]1[C@]32OO4 (stereo partly specified),16.6
2,CCC[C@@]12CCC3[C@H](C)CC[C@H]4CC(=O)O[C@H](O1)[C@@]34OO2 (stereo partly specified),40.5
3,CCC[C@H]1C(=O)O[C@@H]2O[C@@]3(C)CCC4[C@H](C)CC[C@@H]1[C@]42OO3 (stereo partly specified),16.8
4,C[C@@H]1CC[C@H]2[C@@H](CCCc3ccccc3)C(=O)O[C@@H]3O[C@@]4(C)CCC1[C@]32OO4 (stereo partly specified),11.6
5,C[C@@H]1CC[C@H]2[C@@H](CCCc3cc(C(F)(F)F)cc(C(F)(F)F)c3)C(=O)O[C@@H]3O[C@@]4(C)CC[C@@H]1[C@]32OO4,14.4
6,C[C@@H]1CC[C@H]2[C@@H](CCCc3ccc(N(C)C)cc3)C(=O)O[C@@H]3O[C@@]4(C)CCC1[C@]32OO4 (stereo partly specified),1.9
7,C[C@@H]1CC[C@H]2CCO[C@@H]3O[C@@]4(C)CC[C@@H]1[C@@]23OO4,49.2
8,CCCC[C@H]1C(=O)O[C@@H]2O[C@@]3(C)CCC4[C@H](C)CC[C@@H]1[C@]42OO3 (stereo partly specified),12.3
9,C[C@@H]1CC[C@H]2CC(=O)N(Cc3ccccc3)[C@@H]3O[C@@]4(C)CC[C@@H]1[C@@]23OO4,56
10,C[C@@H]1CC[C@H]2[C@@H](CCCc3ccc(Cl)c(Cl)c3)CO[C@@H]3O[C@@]4(C)CC[C@@H]1[C@]32OO4,2.3
11,C[C@@H]1CC[C@H]2[C@@H](CCCc3cc(F)cc(F)c3)C(O)O[C@@H]3O[C@@]4(C)CC[C@@H]1[C@]32OO4 (stereo partly specified),33
12,C[C@@H]1CC[C@H]2CC(=O)N(CC(=O)OC(C)(C)C)[C@@H]3O[C@@]4(C)CC[C@@H]1[C@@]23OO4,27.5
13,C[C@@H]1CC[C@H]2[C@@H](CCCc3cccc(F)c3)C(=O)O[C@@H]3O[C@@]4(C)CCC1[C@]32OO4 (stereo partly specified),3.7
14,CCC[C@@]12CC[C@H]3[C@H](C)CC[C@H]4CCO[C@H](O1)[C@]43OO2,70.8
15,C[C@@H]1CC[C@H]2[C@@H](CCc3ccccc3)C(=O)O[C@@H]3O[C@@]4(C)CCC1[C@]32OO4 (stereo partly specified),40.3
16,CC(C)CN1C(=O)C[C@@H]2CC[C@@H](C)[C@@H]3CC[C@@]4(C)OO[C@@]23[C@H]1O4,186
17,C[C@@H]1CC[C@H]2[C@@H](CCCc3ccc(C(F)(F)F)cc3)CO[C@@H]3O[C@@]4(C)CC[C@@H]1[C@]32OO4,1.8
18,"CCOC(=O)CCC12CCC3[C@H](C)CC[C@H]4CC(=O)O[C@H](O1)[C@@]34OO2 (single isomer, unassigned)",31
19,C[C@@H]1CC[C@H]2[C@@H](C)C(=O)O[C@@H]3OC(C)(C)OO[C@@]32[C@H]1C,158
20,CCCC[C@H]1C(=O)O[C@@H]2O[C@@]3(CC)CCC4[C@H](C)CC[C@@H]1[C@]42OO3 (stereo partly specified),35.5
21,C[C@@H]1CC[C@H]2CC(=O)N(CCc3ccccc3)[C@@H]3O[C@@]4(C)CC[C@@H]1[C@@]23OO4,32.3

row,Structure (SMILES),IC50 [µM]
1,CCCC[C@@]12CC[C@H]3[C@H](C)CC[C@H]4CCO[C@H](O1)[C@]43OO2,152
2,"C[C@@H]1CC[C@H]2CC(=O)O[C@@H]3OC4(CCc5ccccc5)CC[C@@H]1[C@@]23OO4 (single isomer, unassigned)",12.6
3,C[C@@H]1CC[C@H]2[C@@H](CCCc3cc(F)cc(F)c3)C(=O)O[C@@H]3O[C@@]4(C)CCC1[C@]32OO4 (stereo partly specified),49.7
4,C[C@@H]1CC[C@H]2[C@@H](CCCc3ccc(C(F)(F)F)cc3)C(O)O[C@@H]3O[C@@]4(C)CC[C@@H]1[C@]32OO4 (stereo partly specified),2.9
5,C[C@@H]1CC[C@H]2[C@@H](CCCC(F)(F)F)C(O)O[C@@H]3O[C@@]4(C)CC[C@@H]1[C@]32OO4 (stereo partly specified),26.3
6,C[C@@H]1CC[C@H]2[C@@H](CCCCc3ccccc3)C(=O)O[C@@H]3O[C@@]4(C)CCC1[C@]32OO4 (stereo partly specified),7.5
7,C[C@@H]1CC[C@H]2[C@@H](CCCC(F)(F)F)C(=O)O[C@@H]3O[C@@]4(C)CCC1[C@]32OO4 (stereo partly specified),79.3
8,"C[C@@H]1CC[C@H]2[C@@H](C)CO[C@@H]3OC4(C)CC[C@@H]1[C@]32OO4 (single isomer, unassigned) [DEOXOARTEMISININ]",46.6
9,C[C@@H]1CC[C@H]2C(C)(C)C(=O)O[C@@H]3O[C@@]4(C)CCC1[C@]32OO4 (stereo partly specified),101
10,"C[C@@H]1CC[C@H]2CCO[C@@H]3OC4(CCc5ccccc5)CC[C@@H]1[C@@]23OO4 (single isomer, unassigned)",37.7
11,C[C@@H]1CC[C@H]2[C@@H](C)C(=O)O[C@@H]3O[C@@]4(C)CC[C@@H]1[C@]32OO4 [ARTEMISININ],124
12,C[C@@H]1CC[C@H]2[C@@H](CCCc3cc(F)cc(F)c3)CO[C@@H]3O[C@@]4(C)CC[C@@H]1[C@]32OO4,11
13,CCCC[C@H]1C(=O)O[C@@H]2O[C@@]3(CCCCc4ccccc4)CCC4[C@H](C)CC[C@@H]1[C@]42OO3 (stereo partly specified),4.5
14,C[C@@H]1CC[C@H]2CC(=O)O[C@@H]3O[C@@]4(CCCc5ccc(Cl)cc5)CCC1[C@@]23OO4 (stereo partly specified),11.1
15,C[C@@H]1CC[C@H]2[C@H](CCCc3ccccc3)C(=O)O[C@@H]3O[C@@]4(C)CCC1[C@]32OO4 (stereo partly specified),45.3
16,CC[C@@]12CC[C@H]3[C@H](C)CC[C@H]4CC(=O)O[C@H](O1)[C@]43OO2,177
17,C[C@H]1[C@@H](O)O[C@@H]2O[C@@]3(C)CC[C@H]4[C@H](C)CC[C@@H]1[C@@]24OO3 [ARTENIMOL],70.3
18,C[C@@H]1CC[C@H]2[C@@H](CCCc3ccc(Cl)cc3)C(=O)O[C@@H]3O[C@@]4(C)CCC1[C@]32OO4 (stereo partly specified),11.9
19,CC1(C)OO[C@]23CCCC[C@H]2C(C)(C)C(=O)O[C@@H]3O1,204
20,C[C@@H]1CC[C@H]2[C@@H](CCCc3ccc(Cl)cc3)C(O)O[C@@H]3O[C@@]4(C)CC[C@@H]1[C@]32OO4 (stereo partly specified),4.7
21,C[C@@H]1CC[C@H]2[C@@H](CCCc3ccc(Cl)cc3)CO[C@@H]3O[C@@]4(C)CC[C@@H]1[C@]32OO4,4.9

row,Structure (SMILES),IC50 [µM]
1,CC(=O)O[C@@H]1O[C@@]2(C)CC[C@H]3[C@H](C)CCC[C@@]13OO2,148
2,C[C@@H]1CC[C@H]2[C@@H](CCCc3cccc(Cl)c3)CO[C@@H]3O[C@@]4(C)CC[C@@H]1[C@]32OO4,3.7
3,N=C(N)c1ccc(OCCCCCOc2ccc(C(=N)N)cc2)cc1 [PENTAMIDINE],1.35
4,CCCCN1C(=O)C[C@@H]2CC[C@@H](C)[C@@H]3CC[C@@]4(C)OO[C@@]23[C@H]1O4,44.5
5,C[C@@H]1[C@H](O)[C@@H](C)/C=C/C=C/C=C/C=C/C=C/C=C/C=C/[C@H](O[C@@H]2O[C@H](C)[C@@H](O)[C@H](N)[C@@H]2O)C[C@@H]2O[C@](O)(C[C@@H](O)C[C@@H](O)[C@H](O)CC[C@@H](O)C[C@@H](O)CC(=O)O[C@H]1C)C[C@H](O)[C@H]2C(=O)O [AMPHOTERICIN B],0.01
6,C[C@@H]1CC[C@H]2[C@@H](Cc3ccccc3)C(=O)O[C@@H]3O[C@@]4(C)CCC1[C@]32OO4 (stereo partly specified),15.3
7,CC(C)CCC[C@H]1C(=O)O[C@@H]2O[C@@]3(C)CCC4[C@H](C)CC[C@@H]1[C@]42OO3 (stereo partly specified),8.5
8,C[C@@H]1CC[C@H]2[C@@H](CCCc3cc(C(F)(F)F)cc(C(F)(F)F)c3)CO[C@@H]3O[C@@]4(C)CC[C@@H]1[C@]32OO4,0.3
9,CCOC1O[C@@H]2O[C@]3(C)CC[C@H]4[C@H](C)CC[C@@H]([C@H]1C)C24OO3 (stereo partly specified),44.8
10,COc1ccc(CCC[C@H]2C(=O)O[C@@H]3O[C@@]4(C)CCC5[C@H](C)CC[C@@H]2[C@]53OO4)cc1 (stereo partly specified),12
11,CCCC[C@@]12CCC3[C@H](C)CC[C@H]4CC(=O)O[C@H](O1)[C@@]34OO2 (stereo partly specified),258
12,C=CC[C@H]1C(=O)O[C@@H]2O[C@@]3(C)CCC4[C@H](C)CC[C@@H]1[C@]42OO3 (stereo partly specified),17.8
13,C[C@@H]1CC[C@H]2CC(=O)N(Cc3ccc(Cl)cc3)[C@@H]3O[C@@]4(C)CC[C@@H]1[C@@]23OO4,25.5
14,CC[C@H]1C(=O)O[C@@H]2O[C@@]3(C)CCC4[C@H](C)CC[C@@H]1[C@]42OO3 (stereo partly specified),60.7
15,C[C@@H]1CC[C@H]2CC(=O)O[C@@H]3O[C@@]4(C)CCC1[C@@]23OO4 (stereo partly specified),242
16,COc1ccc(CCC[C@H]2CO[C@@H]3O[C@@]4(C)CC[C@H]5[C@H](C)CC[C@@H]2[C@@]35OO4)cc1,17.4
17,C[C@@H]1CC[C@H]2CC(O)O[C@@H]3O[C@@]4(C)CC[C@@H]1[C@@]23OO4 (stereo partly specified),44.4
18,CCCC[C@H]1C(O)O[C@@H]2O[C@@]3(C)CC[C@H]4[C@H](C)CC[C@@H]1[C@@]24OO3 (stereo partly specified),383
19,C[C@@H]1CC[C@H]2[C@H](CCCc3ccc(N(C)C)cc3)C(=O)O[C@@H]3O[C@@]4(C)CCC1[C@]32OO4 (stereo partly specified),88.3
